The values below come from ChEMBL document CHEMBL4312035, “Preliminary SAR and biological evaluation of potent HIV-1 protease inhibitors with pyrimidine bases as novel P2 ligands to enhance activity against DRV-resistant HIV-1 variants” (Eur J Med Chem, 2020).

The subject of data set [1] is Human immunodeficiency virus 1. The data set is described as follows: Antiviral activity against wild-type HIV1 NL4-3 infected in human SupT1 cells infected with […] after 48 hrs by luciferase reporter assay. The data set is classed as functional, organism-based. Particulars: Human immunodeficiency virus 1, NL4-3, 48 h.
Data set [2] deals with Human immunodeficiency virus 1. In words: Antiviral activity against VSV-G pseudotyped HIV1 transfected in human 293T cells co-transfected with NL4-3 HIV1 supernatant infected in human SupT1 cells treated with compound for 48 hrs assessed as inhibition of viral infection at 10 uM after 48 hrs by luciferase assay (reference value: 0 %). The data set is classed as functional. Particulars: Human immunodeficiency virus 1, 48 h.

Data set [3] in a line: Cytotoxicity against human 293T cells measured after 24 hrs by CCK8 assay. The data set is classed as cell-based. Particulars: HEK-293T cells. In short, it runs like this:
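293T cells plated at 20 000 per well and cultured 24 h before drug addition; exposure 24 h, then CCK-8 added and absorbance read at 450 nm after 2 h at room temperature. Run in triplicate; mean ± 1 SD from three independent experiments.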

Data set [4] relates to Human immunodeficiency virus 1. In words: Antiviral activity against darunavir-resistant HIV1 NL4-3 infected in human […] after 48 hrs by luciferase reporter assay. The data set is classed as functional, organism-based. Particulars: Human immunodeficiency virus 1, NL4-3, 48 h.
Data set [5] concerns the target Protease (Human immunodeficiency virus 1, UniProt Q9YQ12). The data set is described as follows: Inhibition of HIV1 protease expressed in Escherichia coli using Arg-Glu (EDANS)-Ser-Gln-Asn-Tyr-Pro-Ile-Val-Gln-Lys(DABCYL)-Arg as substrate preincubated for 20 to 30 mins followed by substrate addition and measured for 10 mins by FRET assay. In short, it runs like this:
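Recombinant HIV-1 protease, purified from E. coli. Buffer: 0.1 M sodium acetate, 1 M NaCl, 1 mM EDTA, 1 mM DTT, 2% DMSO, 1 mg/mL BSA, pH 4.7. Inhibitor dissolved in DMSO. Excitation 340 nm, emission 490 nm, recorded about 10 min. Run in triplicate; IC50 as mean ± 1 SD from three independent experiments.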

Data set [6] has as its system Human immunodeficiency virus 1. The data set is described as follows: Antiviral activity against VSV-G pseudotyped HIV1 transfected in human 293T cells co-transfected with NL4-3 HIV1 supernatant infected in human SupT1 cells treated with compound for 48 hrs assessed as inhibition of viral infection at 100 nM after 48 hrs by luciferase assay (reference value: 0 %). The settings on record: Human immunodeficiency virus 1, 48 h. The data set is classed as functional.

In data set [7] the test system is Human immunodeficiency virus 1. The data set is described as follows: Ratio of EC50 for antiviral activity against darunavir-resistant HIV1 NL4-3 infected in human SupT1 cells infected with supernatants from virus-infected human TZM-bl cells to EC50 for antiviral activity against wild-type HIV1 NL4-3 infected in human SupT1 cells infected with supernatants from virus-infected human TZM-bl cells. The data set is classed as functional.

A value given as a limit tells only on which side of the number the result lay.

Sequence of Protease (Q9YQ12 whole entry): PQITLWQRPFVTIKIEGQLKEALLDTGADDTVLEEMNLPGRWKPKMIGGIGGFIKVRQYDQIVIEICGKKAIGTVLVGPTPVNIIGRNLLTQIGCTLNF

For `CC(C)CN(C[C@@H](O)[C@H](Cc1ccccc1)NC(=O)O[C@H]1CO[C@H]2OCC[C@H]21)S(=O)(=O)c1ccc(N)cc1`, the values for the half-maximal effective concentration (EC50) in data set [1] and in data set [4] were 6 nM and 100 nM, respectively. Besides, the inhibition at 10 µM in data set [2] was found to be 83.2%. Moreover, the CC50 at 24 h in data set [3] is above 100000 nM.
As for `CC(C)CN(C[C@@H](O)[C@H](Cc1ccccc1)NC(=O)Cn1cc(F)c(N)nc1=O)S(=O)(=O)c1ccc(N)cc1`, it took 105 nM to reach half-maximal inhibition in data set [5] (IC50). The CC50 at 24 h in data set [3] is above 100000 nM.
Regarding `CC(C)CN(C[C@@H](O)[C@H](Cc1ccccc1)NC(=O)Cn1cc(F)c(=O)[nH]c1=O)S(=O)(=O)c1ccc(N)cc1`, the inhibition at 10 µM in data set [2] stood at 63%. Moreover, the midpoint of inhibition in data set [5], the IC50, lay at 16.3 nM. Besides, the CC50 at 24 h in data set [3] came to 8800 nM.
Regarding `COc1ccc(S(=O)(=O)N(CC(C)C)C[C@@H](O)[C@H](Cc2ccccc2)NC(=O)Cn2cccnc2=O)cc1`, the inhibition at 10 µM in data set [2] turned out to be 50.3%. In data set [5], inhibition was half-maximal at 10.3 nM (IC50). Also, in data set [3], the CC50 at 24 h is above 100000 nM.
`COc1ccc(S(=O)(=O)N(CC(C)C)C[C@@H](O)[C@H](Cc2ccccc2)NC(=O)Cn2cc(C)c(N)nc2=O)cc1`: inhibition in data set [5] was half-maximal at 147 nM (IC50). The compound also displayed a half-maximal cytotoxic concentration (CC50) at 24 h in data set [3] above 100000 nM.
Turning to `COc1ccc(S(=O)(=O)N(CC(C)C)C[C@@H](O)[C@H](Cc2ccccc2)NC(=O)Cn2ccc(=O)[nH]c2=O)cc1`, the EC50 in data set [1] worked out at 270 nM; in data set [4], 590 nM. The inhibition at 0.1 µM in data set [6] amounted to 68%. For the same compound, in data set [2], the inhibition at 10 µM was 81%. This compound registered an IC50 in data set [5] of 2.53 nM. Besides, the CC50 at 24 h in data set [3] was above 100000 nM. The “Ratio EC50” value in data set [7] was determined as 2.19.
Turning to `CC(C)CN(C[C@@H](O)[C@H](Cc1ccccc1)NC(=O)Cn1ccc(N)nc1=O)S(=O)(=O)c1ccc(N)cc1`, half-maximal inhibition in data set [5] (IC50) was put at 153 nM. The compound further registered a CC50 at 24 h in data set [3] above 100000 nM.
In data set [5], `Cc1cn(CC(=O)N[C@@H](Cc2ccccc2)[C@H](O)CN(CC(C)C)S(=O)(=O)c2ccc([N+](=O)[O-])cc2)c(=O)nc1N` registered a half-inhibitory concentration (IC50) of 1190 nM. The CC50 at 24 h in data set [3] was above 100000 nM.
On to `CC(C)CN(C[C@@H](O)[C@H](Cc1ccccc1)NC(=O)Cn1cccnc1=O)S(=O)(=O)c1ccc(N)cc1`, for which 126 nM corresponded to half-maximal inhibition in data set [5] (IC50). In addition, the CC50 at 24 h in data set [3] was above 100000 nM.
In the case of `COc1ccc(S(=O)(=O)N(CC(C)C)C[C@@H](O)[C@H](Cc2ccccc2)NC(=O)Cn2cc(F)c(=O)[nH]c2=O)cc1`, the EC50 stood at 1070 nM in data set [1] and 2700 nM in data set [4]. Further, the inhibition at 0.1 µM in data set [6] came out at 51%. For the same compound, the inhibition at 10 µM in data set [2] came to 83.2%. Besides, inhibition in data set [5] was half-maximal at 1.95 nM (IC50). Also, in data set [3], the CC50 at 24 h was above 100000 nM. Further, in data set [7], the “Ratio EC50” value turned out to be 2.52.
Take `Cc1cn(CC(=O)N[C@@H](Cc2ccccc2)[C@H](O)CN(CC(C)C)S(=O)(=O)c2ccc(N)cc2)c(=O)[nH]c1=O`: the inhibition at 10 µM in data set [2] was 54%. In data set [5], this compound registered a half-inhibitory concentration (IC50) of 19.7 nM. Further, the CC50 at 24 h in data set [3] is above 100000 nM.
`CC(C)CN(C[C@@H](O)[C@H](Cc1ccccc1)NC(=O)Cn1cc(F)c(N)nc1=O)S(=O)(=O)c1ccc([N+](=O)[O-])cc1`: the IC50 in data set [5] is 482 nM. For the same compound, the CC50 at 24 h in data set [3] is above 100000 nM.
For `CC(C)CN(C[C@@H](O)[C@H](Cc1ccccc1)NC(=O)Cn1cc(F)c(=O)[nH]c1=O)S(=O)(=O)c1ccc([N+](=O)[O-])cc1`, in data set [2], the inhibition at 10 µM came out at 32.8%. The compound further gave an IC50 in data set [5] of 27.6 nM. In data set [3], this compound gave a 50% cytotoxic concentration (CC50) at 24 h of 32400 nM.
On to `COc1ccc(S(=O)(=O)N(CC(C)C)C[C@@H](O)[C@H](Cc2ccccc2)NC(=O)Cn2cc(C)c(=O)[nH]c2=O)cc1`, for which the EC50 in data set [1] is 2500 nM; in data set [4], 2870 nM. In addition, the inhibition at 10 µM in data set [2] was 72.7%. The compound further had an IC50 in data set [5] of 2.78 nM. The compound further gave a CC50 at 24 h in data set [3] above 100000 nM. In data set [7], the “Ratio EC50” value was determined as 1.15.
With `COc1ccc(S(=O)(=O)N(CC(C)C)C[C@@H](O)[C@H](Cc2ccccc2)NC(=O)Cn2cc(CO)c(=O)[nH]c2=O)cc1`, the inhibition at 10 µM in data set [2] turned out to be 59.8%. In data set [5], this compound yielded an IC50 of 9.07 nM. This compound came in with a CC50 at 24 h in data set [3] above 100000 nM.
For the compound `COc1ccc(S(=O)(=O)N(CC(C)C)C[C@@H](O)[C@H](Cc2ccccc2)NC(=O)Cn2cc(F)c(N)nc2=O)cc1`, the IC50 in data set [5] is 36 nM. The same compound displayed a CC50 at 24 h in data set [3] above 100000 nM.
The compound `Cc1cn(CC(=O)N[C@@H](Cc2ccccc2)[C@H](O)CN(CC(C)C)S(=O)(=O)c2ccc(N)cc2)c(=O)nc1N` had an IC50 in data set [5] of 375 nM. In data set [3], this compound returned a CC50 at 24 h above 100000 nM.
Take `Cc1cn(CC(=O)N[C@@H](Cc2ccccc2)[C@H](O)CN(CC(C)C)S(=O)(=O)c2ccc([N+](=O)[O-])cc2)c(=O)[nH]c1=O`: the IC50 in data set [5] was 44.3 nM. In addition, the cytotoxic concentration (CC50) at 24 h in data set [3] is above 100000 nM.
Regarding `CC(C)CN(C[C@@H](O)[C@H](Cc1ccccc1)NC(=O)Cn1ccc(=O)[nH]c1=O)S(=O)(=O)c1ccc([N+](=O)[O-])cc1`, the inhibition at 10 µM in data set [2] is 51%. Also, in data set [5], the 50% inhibitory concentration (IC50) worked out at 20.1 nM. This compound registered a CC50 at 24 h in data set [3] above 100000 nM.
Regarding `CC(C)CN(C[C@@H](O)[C@H](Cc1ccccc1)NC(=O)Cn1cc(CO)c(=O)[nH]c1=O)S(=O)(=O)c1ccc(N)cc1`, half-maximal inhibition in data set [5] (IC50) was put at 241 nM. In data set [3], the half-maximal cytotoxic concentration (CC50) at 24 h is above 100000 nM.
Consider `CC(C)CN(C[C@@H](O)[C@H](Cc1ccccc1)NC(=O)Cn1cccnc1=O)S(=O)(=O)c1ccc([N+](=O)[O-])cc1`, for which it took 245 nM to reach half-maximal inhibition in data set [5] (IC50). Moreover, in data set [3], the 50% cytotoxic concentration (CC50) at 24 h was above 100000 nM.
`CC(C)CN(C[C@@H](O)[C@H](Cc1ccccc1)NC(=O)Cn1ccc(=O)[nH]c1=O)S(=O)(=O)c1ccc(N)cc1`: the inhibition at 10 µM in data set [2] is 48.4%. In data set [5], the IC50 stood at 20.1 nM. The same compound gave a CC50 at 24 h in data set [3] above 100000 nM.
In data set [5], `CC(C)CN(C[C@@H](O)[C@H](Cc1ccccc1)NC(=O)Cn1cc(CO)c(=O)[nH]c1=O)S(=O)(=O)c1ccc([N+](=O)[O-])cc1` registered an IC50 of 405 nM. Moreover, the CC50 at 24 h in data set [3] was above 100000 nM.
Consider `COc1ccc(S(=O)(=O)N(CC(C)C)C[C@@H](O)[C@H](Cc2ccccc2)NC(=O)Cn2ccc(N)nc2=O)cc1`, for which the inhibition at 10 µM in data set [2] came to 33.2%. The IC50 in data set [5] was determined as 9.04 nM. This compound yielded a cytotoxic concentration (CC50) at 24 h in data set [3] above 100000 nM.
In data set [5], `CC(C)CN(C[C@@H](O)[C@H](Cc1ccccc1)NC(=O)Cn1ccc(N)nc1=O)S(=O)(=O)c1ccc([N+](=O)[O-])cc1` returned an IC50 of 411 nM. In data set [3], this compound showed a CC50 at 24 h above 100000 nM.
Take `Cc1ccnc2c1NC(=O)c1cccnc1N2C1CC1` [NEVIRAPINE]: the inhibition at 0.1 µM in data set [6] lay within 76 to 77%.
